High-throughput results: PubChem BioAssay, several laboratories
Rows were chosen to be rich in hits. Some 0.95% of all compounds tested hit in one or more screens of this group.
HNF4A DNA FP: change in binding of human HNF4 alpha to DNA; P41235; HNF4a-FITC DNA binding, fluorescence polarization, 1 h; 360,000 compounds, 0.3% hits; AID 1224865; activity change, % at 10 µM; in the data active means activity change above about 30%, passing the limit was not always enough
Target sequence (P41235 whole entry, looked up): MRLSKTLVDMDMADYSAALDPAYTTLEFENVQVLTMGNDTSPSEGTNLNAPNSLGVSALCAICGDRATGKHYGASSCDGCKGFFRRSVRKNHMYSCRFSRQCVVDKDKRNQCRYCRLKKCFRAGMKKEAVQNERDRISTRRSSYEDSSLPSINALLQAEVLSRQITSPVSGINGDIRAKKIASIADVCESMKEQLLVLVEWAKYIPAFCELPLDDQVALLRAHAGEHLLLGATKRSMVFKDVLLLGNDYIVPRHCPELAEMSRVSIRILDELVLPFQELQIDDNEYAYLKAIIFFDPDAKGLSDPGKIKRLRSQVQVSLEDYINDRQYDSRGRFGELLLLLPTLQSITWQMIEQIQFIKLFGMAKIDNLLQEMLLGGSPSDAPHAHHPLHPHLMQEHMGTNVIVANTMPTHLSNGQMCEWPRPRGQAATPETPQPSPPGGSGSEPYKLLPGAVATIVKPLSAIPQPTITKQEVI
ARFGAP1 inhibitor: inhibitors of rat ARFGAP1. Q62848. Arfgap1-stimulated ARF1 GTP hydrolysis, GDP FP detection. inhibition, % at 16.5 µM. 360,000 compounds, 0.26% hits. AID 651572;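 active means inhibition above a per-plate limit, mean inhibition of low control wells plus 3 SD, cut at about 25% in these data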;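 further: 0% = DMSO wells with enzyme and 100% = wells lacking Arfgap1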
Target sequence (Q62848 1-136 limits assumed): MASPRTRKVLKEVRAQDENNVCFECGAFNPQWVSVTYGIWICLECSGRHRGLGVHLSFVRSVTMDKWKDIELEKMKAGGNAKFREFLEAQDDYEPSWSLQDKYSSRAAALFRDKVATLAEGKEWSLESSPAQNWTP
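Material: truncated rat Arfgap1 GAP domain; Incubation: compound-enzyme preincubation 20 min, reaction 120 min, detection 60 min, 25 °C; Read-out: percent inhibition of Arfgap1-stimulated GTP hydrolysis; Technique: FP, GDP Alexa 633 tracer displaced from anti-GDP antibody, 620/688 nm; Controls: No-Arfgap1 wells (100%) versus DMSO full-reaction wells (0%); Replication: single well per compound.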
CSN inh: CSN deneddylation inhibition; Q92905; 360,000 compounds, 0.38% hits; Purified CSN, SCF-Nedd8-OG deneddylation, fluorescence polarization; inhibition, % at 12.5 µM; AID 651999;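 active means pattern-corrected inhibition above about 35%, with an unprinted fluorescence ratio check between 0.5 and 1.5, limit read from the data, passing the limit was not always enough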;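 further: 0% = enzyme with substrate and 100% = substrate without enzyme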
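Schedule: reaction 90 min, room temperature / Assay system: HEK293T-derived human Csn5 enzyme / Input: Csn5 at 0.24 nM final / Measure: inhibition of Csn5 cleavage, % / Control set: substrate-only high control, full reaction low control / Technique: fluorescence polarization of the substrate / Buffer or medium: Tris/NaCl/DTT buffer, pH 7.5 / Reagent: SCFSkp2-Nedd8OG substrate at 10 nM final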
ASAP1 GAP inh: blocks human ASAP1-stimulated Arf1 GTP hydrolysis; Q9ULH1; GDP FP detection; inhibition, % at 16.5 µM; 360,000 compounds, 0.19% hits; AID 624377; in the data active means inhibition above about 25%;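 further: 0% = vehicle with enzyme and substrate and 100% = no enzyme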
* = called active by the depositor; · = not tested or not shown; + = active, no number.

SMILES	HNF4A DNA FP	ARFGAP1 inhibitor	CSN inh	ASAP1 GAP inh
CC(C)n1ncc2c(C(=O)Nc3ccc(S(N)(=O)=O)cc3)cc(C3CC3)nc21	64	-6	113*	-11
O=C(Nc1ccc(N2CCOCC2)cc1N1CCOCC1)c1ccc([N+](=O)[O-])cc1	3	-5	74*	7
CC1CCCCN1c1cc(C#N)c(C#N)cc1[N+](=O)[O-] (stereo not drawn)	-1	8	-1	3
CC(=O)N1C[C@H]2CON(C)[C@H]2C[C@H]1c1ccccc1Br	-5	1	-1	1
CCN1C[C@@H]2[C@@H]3C(=O)N(Cc4ccccc4)C(=O)[C@@H]3[C@](CC)(C1=O)N2C(=O)c1ccccc1	-1	-7	-1	2
CC1=C(C(=O)N2CCCCCC2)CC(CC(=O)NC2CCCCC2)C(=O)N1Cc1ccccc1 (stereo not drawn)	-4	0	117*	-6
CN(C(=S)NC(=O)c1ccccc1)C1CCCCC1	0	2	46*	-12
CSc1ccc(S(=O)(=O)N2c3ccccc3CC2C)cc1 (stereo not drawn)	3	8	2	-2
CCOC(=O)C(=Cc1ccc(-c2ccsc2C(=O)OC)o1)C(=O)OCC	5	5	118*	7
COC(=O)C1=C(C)N(Cc2ccc(Cl)cc2)C(=S)NC1c1ccc(Br)cc1 (stereo not drawn)	·	4	·	13
Cc1ccc(N=C2NC(=O)/C(=C/c3cn(C)c4ccccc34)S2)cc1C	65*	-12	54	10
O=C(O)CC(c1cccc([N+](=O)[O-])c1)N1Cc2ccccc2C1=O (stereo not drawn)	5	13	1	-3
CCOc1ccccc1N1CC(C(=O)NNC(=O)c2ccc(F)cc2)CC1=O (stereo not drawn)	-3	-13	+	3
COc1ccc(-c2nc(SCC(=O)Nc3nccs3)c(-c3ccc(Cl)cc3)[nH]2)cc1	-1	-1	-7	-4
CCOC(=O)C1CCN(c2nc3ccccc3nc2C(C#N)C(=O)OC(C)C)CC1 (stereo not drawn)	79	-1	45*	10
Cc1cc(C)nc(NC(C)(C)C(=O)O)n1	47*	1	-1	1
Cc1ccccc1CN1CCN(C(=O)[C@H]2O[C@@H](n3cnc(C(N)=O)n3)[C@H](O)[C@@H]2O)CC1	·	4	·	-5
COc1ccc(Cn2c(C)cc(O)cc2=O)cc1	·	-3	·	-1
COc1ccc(N=Cc2c(O)ccc3ccccc23)cc1	72*	-1	51*	-2
CCOc1ccc(OCC)c(S(=O)(=O)n2ccnc2C)c1	48*	5	1	6
COc1cc(/C=C(\NC(C)=O)C(=O)Nc2cccc(O)c2)ccc1OC(C)=O	37*	0	1	0
CCOc1ncccc1C(=O)N1CCN(c2ccc(C(F)(F)F)cn2)CC1	91*	-11	-16	-8
Brc1ccc(C2=Nn3c(nnc3-c3cccnc3)SC2)s1	-1	·	94*	·
Cc1ccc(/C=C2\SC(=S)N(/N=C/c3cc([N+](=O)[O-])ccc3O)C2=O)o1	-44	·	56*	·
COc1ccc(NS(=O)(=O)c2ccc3oc(SC(C)C(N)=O)nc3c2)cc1 (stereo not drawn)	3	5	0	6
SMILES	HNF4A DNA FP	ARFGAP1 inhibitor	CSN inh	ASAP1 GAP inh
COc1ccc2c(c1)[C@@]1(OCCC=C[C@H]1C)C(=O)N2CC1CC1	·	11	·	-11
CC(C)N(Cc1ccccc1)S(=O)(=O)c1ccc(Cl)nc1	1	4	3	1
O=c1[nH]c2ccc(N=Cc3c(O)ccc4cc(Br)ccc34)cc2[nH]1	17	-6	42*	3
CSc1ccc(C2NC(=O)c3c(sc4c3CCN(C)C4)N2)cc1 (stereo not drawn)	54	-1	46*	4
COc1cccc(-c2cc(CNC(=O)[C@H]3O[C@@H](n4cnc(C(N)=O)n4)[C@H](O)[C@@H]3O)no2)c1	·	-3	·	-1
CN1CCc2c(sc(N)c2C(=O)c2ccc(Cl)cc2)C1	40*	-9	24	6
N=C1/C(=C\c2ccc(OC(=O)c3ccco3)cc2)C(=O)N=C2SC=NN12	3	13	-5	17
COc1cc(/C=C2/C(=N)N3C(=NC2=O)SN=C3S(C)(=O)=O)ccc1OC(=O)c1ccco1	51*	-16	31	-11
COc1ccc(C(=O)CC(=O)c2ccc(F)cc2)cc1	2	-4	2	2
Nc1nn(-c2cccc(F)n2)cc1-c1ccccc1	39*	-5	1	-2
COc1ccc(Cc2nc3ccccc3n2CC(=O)N/N=C/c2ccc(C)cc2O)cc1OC	39*	17	60*	-7
O=C(O)c1sc2cc(C(F)(F)F)cnc2c1-c1ccccc1	-6	12	-1	25*
Cc1ccn2c(NC3CCCCC3)c(-c3cccc(SC4CCCCC4)c3)nc2c1	11	-15	5	2
CCN(CC)S(=O)(=O)c1cccc(C(=O)Nc2ccc3c(c2)OCO3)c1	1	5	1	16
COc1ccc(C(CC(=O)N2CCCC2)c2c(OC)cc(OC)c3c(-c4ccccc4)cc(=O)oc23)cc1 (stereo not drawn)	-11	0	36*	2
Nc1[nH]c(C(=O)c2ccccc2)c(-c2cccc(C(F)(F)F)c2)c1C(=O)NCCc1c[nH]c2ccccc12	·	0	·	9
Cc1cc(C)cc(NC(=O)c2ccc(NC(=O)c3ccco3)cc2)c1	4	10	-1	0
CC(=O)NS(=O)(=O)c1ccc(NC(=O)c2cccc3ccccc23)cc1	-2	-7	1	-3
C=CCN1C(=O)/C(=C/c2ccc(O)c(OC)c2)S/C1=N/c1nccs1	95*	2	83*	7
Cc1ccc(NS(=O)(=O)c2ccc(NC(=O)N3CCCCC3)cc2)cc1	-4	-5	5	-17
COc1cccc(Oc2cn[nH]c2-c2ccc(OCC(=O)NN)cc2O)c1	0	2	-5	10
Cc1ccc2nc3sc(C(=O)N4CCCc5ccccc54)c(N)c3cc2c1	39*	-11	0	6
COCCN(C(=O)COC(=O)c1c(-c2ccccc2)noc1C)c1c(N)n(Cc2ccccc2)c(=O)[nH]c1=O	1	-5	4	-8
C=CC(=O)Nc1ccc(Nc2nc(NC3CCC(N(C)C)CC3)nc3c2ncn3C(C)C)cc1 (stereo not drawn)	18	·	37*	·
Cc1ccccc1NS(=O)(=O)c1ccc(C(=O)OCC(=O)NCC(C)C)cc1	31*	-5	2	-2
Cn1c(SCC(=O)c2ccccc2)nnc1-c1ccncc1	-3	4	0	-1
O=C(/C=C(\Nc1cccc(Cl)c1F)c1ccccc1)c1ccccc1	·	0	·	-3
CCCCCn1nnnc1-c1nc2cc(C)c(C)cc2[nH]c1=O	3	3	2	2
